Source: ChEMBL document CHEMBL3124917, “Design, synthesis, and biological evaluation of deuterated C-aryl glycoside as a potent and long-acting renal sodium-dependent glucose cotransporter 2 inhibitor for the treatment of type 2 diabetes” (J Med Chem, 2014)

Legend:
[1] = Tmax in Sprague-Dawley rat at 3 mg/kg, po by LC-MS/MS analysis; format: ADME, organism-based; parameters: dose 3 mg/kg, route oral; details: in vivo
In short: (§1)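 Male Sprague-Dawley rats, n = 4 per group, overnight-fasted. Oral gavage of 3 or 1 mg/kg in 30% PEG400; i.v. arm at 1 mg/kg. Orbital plexus blood taken under ether at 0.083–24 h; plasma deproteinized and assayed by LC-MS/MS. Noncompartmental parameters derived; mean ± SD reported.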

Rattus norvegicus [2] = test: Antidiabetic activity in Sprague-Dawley rat assessed as urinary glucose excretion at 1 mg/kg, po administered 1 hr prior to glucose challenge measured after 1 to 24 hrs relative to dapagliflozin; format: functional, Urine
In short: (§2)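 Overnight-fasted Sprague-Dawley rats, n = 3 per group, dosed 1 mg/kg by oral gavage in 30% PEG400; controls received vehicle. Oral glucose (2 g/kg, 10 mL/kg) given 1 h post-dose. Urine collected in metabolic cages at 0–4 and 4–24 h, glucose measured on a biochemistry analyzer. Expressed as % of reference positive control; mean ± SD.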

[3] = AUC (0 to infinity) in Sprague-Dawley rat at 3 mg/kg, po by LC-MS/MS analysis; format: ADME, organism-based; parameters: time infinity, dose 3 mg/kg, route oral; details: plasma; in short: as §1
[4] = Half life in Sprague-Dawley rat at 3 mg/kg, po by LC-MS/MS analysis; format: ADME, organism-based; parameters: dose 3 mg/kg, route oral; details: in vivo; in short: as §1
Rattus norvegicus [5] = test: Antidiabetic activity in Sprague-Dawley rat assessed as urinary glucose excretion at 1 mg/kg, po administered 1 hr prior to glucose challenge measured after 4 to 24 hrs relative to dapagliflozin; format: functional, Urine; in short: as §2
Rattus norvegicus [6] = test: Antidiabetic activity in Sprague-Dawley rat assessed as urinary glucose excretion at 1 mg/kg, po administered 1 hr prior to glucose challenge measured after 1 to 4 hrs relative to dapagliflozin; format: functional, Urine; in short: as §2
[7] = Cmax in Sprague-Dawley rat at 3 mg/kg, po by LC-MS/MS analysis; format: ADME, organism-based; parameters: dose 3 mg/kg, route oral; details: in vivo; in short: as §1
[8] = target: T1, Sodium/glucose cotransporter 1 (Homo sapiens, UniProt P13866); test: Inhibition of full length human SGLT1 assessed as methyl-alpha-D-[U-14C]glucopyranoside uptake after 2 hrs by cell-based topcount scintillation counting analysis
T1 sequence (P13866 whole entry): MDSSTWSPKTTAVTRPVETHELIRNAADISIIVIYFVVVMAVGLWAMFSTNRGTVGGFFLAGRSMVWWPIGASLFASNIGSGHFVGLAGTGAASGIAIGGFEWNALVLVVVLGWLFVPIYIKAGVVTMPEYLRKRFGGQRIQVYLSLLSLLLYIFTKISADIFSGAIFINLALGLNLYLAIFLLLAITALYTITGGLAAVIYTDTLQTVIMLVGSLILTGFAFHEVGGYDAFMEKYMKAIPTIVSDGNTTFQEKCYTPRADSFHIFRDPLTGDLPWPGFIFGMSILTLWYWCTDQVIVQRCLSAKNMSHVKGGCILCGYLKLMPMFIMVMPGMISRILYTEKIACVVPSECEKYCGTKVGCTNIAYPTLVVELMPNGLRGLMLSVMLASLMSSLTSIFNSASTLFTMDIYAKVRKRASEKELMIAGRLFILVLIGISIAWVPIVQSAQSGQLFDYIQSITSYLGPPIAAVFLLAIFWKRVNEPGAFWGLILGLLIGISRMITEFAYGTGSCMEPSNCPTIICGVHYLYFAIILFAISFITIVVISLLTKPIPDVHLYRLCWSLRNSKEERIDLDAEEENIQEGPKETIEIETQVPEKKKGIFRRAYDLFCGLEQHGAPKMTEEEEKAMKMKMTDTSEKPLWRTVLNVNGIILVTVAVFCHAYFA

[9] = target: T2, Sodium/glucose cotransporter 2 (Homo sapiens, UniProt P31639); test: Inhibition of full length human SGLT2 assessed as methyl-alpha-D-[U-14C]glucopyranoside uptake after 1.5 hrs by cell-based topcount scintillation counting analysis
T2 sequence (P31639 whole entry): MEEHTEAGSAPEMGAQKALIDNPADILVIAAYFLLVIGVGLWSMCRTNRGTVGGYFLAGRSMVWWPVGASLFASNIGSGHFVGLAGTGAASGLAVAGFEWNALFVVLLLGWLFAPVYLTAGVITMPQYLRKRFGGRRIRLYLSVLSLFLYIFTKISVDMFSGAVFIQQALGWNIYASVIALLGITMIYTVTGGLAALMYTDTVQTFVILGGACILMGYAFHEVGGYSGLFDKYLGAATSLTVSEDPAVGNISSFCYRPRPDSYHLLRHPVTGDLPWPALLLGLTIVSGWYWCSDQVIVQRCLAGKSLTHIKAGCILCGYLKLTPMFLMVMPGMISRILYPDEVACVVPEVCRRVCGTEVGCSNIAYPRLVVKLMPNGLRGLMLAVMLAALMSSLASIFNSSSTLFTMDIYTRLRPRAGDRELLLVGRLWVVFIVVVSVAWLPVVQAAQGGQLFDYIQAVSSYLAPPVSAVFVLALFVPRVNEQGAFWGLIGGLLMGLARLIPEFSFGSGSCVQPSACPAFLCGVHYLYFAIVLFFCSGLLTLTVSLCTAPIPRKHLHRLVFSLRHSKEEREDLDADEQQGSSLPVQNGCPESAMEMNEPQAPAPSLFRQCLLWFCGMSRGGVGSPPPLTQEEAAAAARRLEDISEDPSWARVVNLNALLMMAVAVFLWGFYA

Canis familiaris [10] = test: Antidiabetic activity in Beagle dog assessed as urinary glucose excretion at 0.03 mg/kg, po administered 1 hr prior to glucose challenge measured after 1 to 8 hrs relative to dapagliflozin; format: functional, Canis lupus familiaris, Urine
In short: (§3)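 Overnight-fasted beagle dogs, n = 3 per group, given 0.03 mg/kg orally by gavage in 10% PEG400; vehicle controls received 10% PEG400. Oral glucose (2 g/kg, 5 mL/kg) given 1 h post-dose. Urine collected in metabolic cages at 0–8 and 8–24 h, glucose read on a biochemistry analyzer. Expressed as % of reference positive control; mean ± SD.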

Canis familiaris [11] = test: Antidiabetic activity in Beagle dog assessed as urinary glucose excretion at 0.03 mg/kg, po administered 1 hr prior to glucose challenge measured after 1 to 24 hrs relative to dapagliflozin; format: functional, Canis lupus familiaris, Urine; in short: as §3
Canis familiaris [12] = test: Antidiabetic activity in Beagle dog assessed as urinary glucose excretion at 0.03 mg/kg, po administered 1 hr prior to glucose challenge measured after 8 to 24 hrs relative to dapagliflozin; format: functional, Canis lupus familiaris, Urine
In short: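 Overnight-fasted beagle dogs, n = 3 per group, given 0.03 mg/kg orally by gavage in 10% PEG400; vehicle controls received 10% PEG400. Oral glucose (2 g/kg, 5 mL/kg) given 1 h post-dose. Expressed as % of reference positive control; mean ± SD.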

Row | Compound | Tmax [1] | Activity (Rattus norvegicus [2]) | AUC(0-inf) [3] | half-life [4] | Activity (Rattus norvegicus [5]) | Activity (Rattus norvegicus [6]) | Cmax [7] | IC50 [8] | IC50 [9] | Activity (Canis familiaris [10]) | Activity (Canis familiaris [11]) | Activity (Canis familiaris [12])
1 | [2H]C([2H])([2H])Oc1ccc(C([2H])([2H])c2cc([C@@H]3O[C@H](CO)[C@@H](O)[C@H](O)[C@H]3O)ccc2Cl)cc1 | 0.75 h | 2100 mg | 5.35 µg·h/mL | 5.66 h | 1990 mg | 101 mg | 1.4 µg/mL |  |  |  |  | 
2 | [2H]C([2H])([2H])Oc1ccc(C([2H])([2H])c2cc([C@]3([2H])O[C@H](CO)[C@@H](O)[C@H](O)[C@H]3O)ccc2Cl)cc1 |  | 1650 mg |  |  | 1480 mg | 166 mg |  | 7 µM | 0.0068 µM |  |  | 
3 | [2H]C([2H])([2H])C([2H])([2H])Oc1ccc(Cc2cc([C@@H]3O[C@H](CO)[C@@H](O)[C@H](O)[C@H]3O)ccc2Cl)cc1 |  | 2300 mg | 22.6 µg·h/mL |  | 2150 mg | 145 mg |  |  |  | 3470 mg | 12000 mg | 
4 | [2H]C([2H])(C)Oc1ccc(Cc2cc([C@@H]3O[C@H](CO)[C@@H](O)[C@H](O)[C@H]3O)ccc2Cl)cc1 |  | 2430 mg | 20.9 µg·h/mL |  | 2310 mg | 119 mg |  |  |  |  |  | 
5 | [2H][C@@]1(c2ccc(Cl)c(Cc3ccc(OCC)cc3)c2)O[C@H](CO)[C@@H](O)[C@H](O)[C@H]1O |  | 2650 mg |  |  | 2460 mg | 193 mg |  |  |  | 3760 mg | 12700 mg | 8910 mg
